{"source": "ChEMBL document CHEMBL3108746", "about": "“Novel symmetrical ureas as modulators of protein arginine methyl transferases” (Bioorg Med Chem, 2013)", "key": {"VCaP [1]": {"tested_on": "VCaP", "assay": "Inhibition of PRMT1 gene expression in androgen-stimulated human VCaP cells by RT-PCR analysis", "type": "functional, cell-based", "summary_of_the_method": "(§1)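 VCaP cells treated with androgen alone or with increasing compound concentrations. Transcript levels measured by real-time PCR with gene-specific fluorogenic probes and normalized to human cyclophilin A. Values are means of independent triplicates.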"}, "[2]": {"biological_target": "T1, Protein arginine N-methyltransferase 1 (Homo sapiens, UniProt Q99873)", "assay": "Inhibition of PRMT1-mediated KLK2 gene expression in R1881-stimulated human VCaP cells at 1.56 to 100 uM by RT-PCR analysis", "type": "cell-based", "summary_of_the_method": "as §1"}, "[3]": {"biological_target": "T1, Protein arginine N-methyltransferase 1", "assay": "Inhibition of PRMT1-mediated TMPRSS2 gene expression in R1881-stimulated human VCaP cells by RT-PCR analysis", "type": "cell-based", "summary_of_the_method": "as §1"}, "[4]": {"biological_target": "T1, Protein arginine N-methyltransferase 1", "assay": "Inhibition of PRMT1-mediated FKBP5 gene expression in R1881-stimulated human VCaP cells by RT-PCR analysis", "type": "cell-based", "summary_of_the_method": "as §1"}, "VCaP [5]": {"tested_on": "VCaP", "assay": "Inhibition of AR gene expression in R1881-stimulated human VCaP cells at 1.56 to 100 uM by RT-PCR analysis", "type": "functional, cell-based", "summary_of_the_method": "as §1"}, "VCaP [6]": {"tested_on": "VCaP", "assay": "Cytotoxicity against human VCaP cells after 7 days by Alamar blue staining method", "type": "functional, cell-based", "summary_of_the_method": "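VCaP cells seeded at 16,000 cells/well in phenol-red DMEM with 10% cFCS. After 1 day, treated with 0.1 nM R1881 plus a range of compound concentrations. Cell number read 7 days later by Alamar Blue staining on a luminometer.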"}, "LAPC4": {"tested_on": "LAPC4", "assay": "Cytotoxicity against human LAPC4 cells after 7 days by Alamar blue staining method", "type": "functional, cell-based", "details": "for IC50: LAPC4, 168 h", "summary_of_the_method": "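LAPC-4 cells seeded at 4000 cells/well in medium with 2 mM L-glutamine. After 1 day, treated with 1 nM R1881 plus a range of compound concentrations. Cell number read 7 days later by Alamar Blue staining on a luminometer.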"}, "[7]": {"biological_target": "T1, Protein arginine N-methyltransferase 1", "assay": "Inhibition of recombinant human PRMT1 expressed in Escherichia coli using histone H4 peptide as substrate by chemiluminescence assay"}, "[8]": {"biological_target": "Protein arginine N-methyltransferase 5 (Homo sapiens) (UniProt O14744)", "sequence (O14744 whole entry)": "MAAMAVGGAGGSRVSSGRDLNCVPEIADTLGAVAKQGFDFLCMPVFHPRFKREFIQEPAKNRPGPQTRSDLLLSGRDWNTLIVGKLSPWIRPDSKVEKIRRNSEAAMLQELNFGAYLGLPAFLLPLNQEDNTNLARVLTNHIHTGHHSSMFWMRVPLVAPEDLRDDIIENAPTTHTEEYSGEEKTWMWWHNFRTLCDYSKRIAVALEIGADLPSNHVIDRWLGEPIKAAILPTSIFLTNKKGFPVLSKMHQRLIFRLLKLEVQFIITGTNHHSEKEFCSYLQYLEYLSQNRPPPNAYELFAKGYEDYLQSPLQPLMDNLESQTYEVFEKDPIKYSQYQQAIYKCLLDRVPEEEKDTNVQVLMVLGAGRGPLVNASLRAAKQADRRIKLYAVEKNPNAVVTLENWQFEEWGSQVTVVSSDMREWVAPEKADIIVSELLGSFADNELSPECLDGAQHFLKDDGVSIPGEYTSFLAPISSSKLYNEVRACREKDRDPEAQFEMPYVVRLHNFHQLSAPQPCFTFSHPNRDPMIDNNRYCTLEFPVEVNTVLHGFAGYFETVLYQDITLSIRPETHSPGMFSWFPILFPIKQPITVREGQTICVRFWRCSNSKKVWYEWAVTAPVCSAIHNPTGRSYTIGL", "assay": "Residual activity of recombinant human PRMT5 expressed in Sf9 cells using histone H4 peptide as substrate at 100 uM by chemiluminescence assay"}, "[9]": {"biological_target": "Protein arginine N-methyltransferase 5 (Homo sapiens) (UniProt O14744)", "assay": "Inhibition of recombinant human PRMT5 expressed in Sf9 cells using histone H4 peptide as substrate by chemiluminescence assay", "summary_of_the_method": "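Purified recombinant human PRMT5 (Sf9-expressed) incubated 1 h with S-adenosylmethionine in 1× TBS pH 8.0 with 0.05% Tween20, on wells precoated with histone H4 peptide. Compounds came from 25 mM DMSO stocks diluted in water. Detection used a primary antibody to symmetric-dimethyl R3 of H4 (1 h), then HRP secondary and chemiluminescence. Mean of duplicates with SD.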"}}, "note": "Active and inactive are the calls of the source. No cut-off for these calls is given here."}
{"smiles": "O=C(O)CCCCCNC(=O)NCCCCCC(=O)O", "values": [{"measurement": "inhibition", "setting": "VCaP [1]", "value": "inactive"}, {"measurement": "inhibition", "setting": "[2]", "value": "inactive"}, {"measurement": "inhibition", "setting": "[3]", "value": "Dose-dependent effect"}, {"measurement": "inhibition", "setting": "[4]", "value": "Dose-dependent effect"}, {"measurement": "inhibition", "setting": "VCaP [5]", "value": "inactive"}, {"measurement": "Activity", "setting": "VCaP [6]", "value": "inactive"}, {"measurement": "Activity", "setting": "LAPC4", "value": "inactive"}, {"measurement": "IC50", "setting": "[7]", "value": 6.1, "unit": "µM"}, {"measurement": "residual activity", "setting": "[8]", "value": 46.2, "unit": "%"}]}
{"smiles": "O=C(Nc1ccc2ccc(S(=O)(=O)Nc3ccc4c(c3)OCCO4)cc2c1)Nc1ccc2ccc(S(=O)(=O)Nc3ccc4c(c3)OCCO4)cc2c1", "values": [{"measurement": "IC50", "setting": "LAPC4", "value": 1.5, "unit": "µM"}, {"measurement": "residual activity", "setting": "[8]", "value": 71.8, "unit": "%"}]}
{"smiles": "O=C(O)/C=C/c1cccc(N2CCN(c3cccc(/C=C/C(=O)O)c3)C2=O)c1", "values": [{"measurement": "Activity", "setting": "VCaP [6]", "value": "inactive"}, {"measurement": "Activity", "setting": "LAPC4", "value": "inactive"}, {"measurement": "residual activity", "setting": "[8]", "value": 61.5, "unit": "%"}]}
{"smiles": "O=C(O)/C=C/c1cccc(N2CCN(c3cccc(/C=C/C(=O)O)n3)C2=O)n1", "values": [{"measurement": "inhibition", "setting": "[9]", "value": "Active"}, {"measurement": "Activity", "setting": "VCaP [6]", "value": "inactive"}, {"measurement": "Activity", "setting": "LAPC4", "value": "inactive"}, {"measurement": "residual activity", "setting": "[8]", "value": 10.3, "unit": "%"}]}
{"smiles": "O=C(O)/C=C/c1ccc(N2CCN(c3ccc(/C=C/C(=O)O)cc3)C2=O)cc1", "values": [{"measurement": "Activity", "setting": "VCaP [6]", "value": "inactive"}, {"measurement": "Activity", "setting": "LAPC4", "value": "inactive"}, {"measurement": "residual activity", "setting": "[8]", "value": 35.9, "unit": "%"}]}
{"smiles": "COc1ccc2c3c(cccc13)C(=O)N(C)C2=O", "values": [{"measurement": "Activity", "setting": "VCaP [6]", "value": "inactive"}, {"measurement": "Activity", "setting": "LAPC4", "value": "inactive"}, {"measurement": "IC50", "setting": "[7]", "value": 16.3, "unit": "µM"}, {"measurement": "residual activity", "setting": "[8]", "value": 46.2, "unit": "%"}]}
{"smiles": "O=C(O)/C=C/c1cccc(NC(=O)Nc2cccc(/C=C/C(=O)O)c2)c1", "values": [{"measurement": "Activity", "setting": "VCaP [6]", "value": "inactive"}, {"measurement": "Activity", "setting": "LAPC4", "value": "inactive"}, {"measurement": "residual activity", "setting": "[8]", "value": 92.3, "unit": "%"}]}
{"smiles": "O=C(O)/C=C/c1cccc(N2CCCN(c3cccc(/C=C/C(=O)O)n3)C2=O)n1", "values": [{"measurement": "Activity", "setting": "VCaP [6]", "value": "inactive"}, {"measurement": "Activity", "setting": "LAPC4", "value": "inactive"}, {"measurement": "residual activity", "setting": "[8]", "value": 48.7, "unit": "%"}]}
{"smiles": "O=C(NCCc1cccc(C(=O)O)c1)NCCc1cccc(C(=O)O)c1", "values": [{"measurement": "inhibition", "setting": "[9]", "value": "Active"}, {"measurement": "Activity", "setting": "VCaP [6]", "value": "inactive"}, {"measurement": "Activity", "setting": "LAPC4", "value": "inactive"}, {"measurement": "residual activity", "setting": "[8]", "value": 15.4, "unit": "%"}]}
{"smiles": "O=C(O)/C=C/c1cccc(N2CCCN(c3cccc(/C=C/C(=O)O)c3)C2=O)c1", "values": [{"measurement": "Activity", "setting": "VCaP [6]", "value": "inactive"}, {"measurement": "Activity", "setting": "LAPC4", "value": "inactive"}, {"measurement": "residual activity", "setting": "[8]", "value": 74.4, "unit": "%"}]}
{"smiles": "O=C(O)/C=C/c1ccc(N2CCCN(c3ccc(/C=C/C(=O)O)cc3)C2=O)cc1", "values": [{"measurement": "Activity", "setting": "VCaP [6]", "value": "inactive"}, {"measurement": "Activity", "setting": "LAPC4", "value": "inactive"}, {"measurement": "residual activity", "setting": "[8]", "value": 56.4, "unit": "%"}]}
{"smiles": "O=C(Nc1ccc2c(O)cc(S(=O)(=O)O)cc2c1)Nc1ccc2c(O)cc(S(=O)(=O)O)cc2c1", "values": [{"measurement": "Activity", "setting": "VCaP [6]", "value": "inactive"}, {"measurement": "Activity", "setting": "LAPC4", "value": "inactive"}]}
{"smiles": "O=C(NCc1cccc(C(=O)O)c1)NCc1cccc(C(=O)O)c1", "values": [{"measurement": "Activity", "setting": "VCaP [6]", "value": "inactive"}, {"measurement": "Activity", "setting": "LAPC4", "value": "inactive"}, {"measurement": "residual activity", "setting": "[8]", "value": 56.4, "unit": "%"}]}
{"smiles": "O=C(Nc1ccc2ccc(S(=O)(=O)Nc3ccc(Oc4ccccc4)cc3)cc2c1)Nc1ccc2ccc(S(=O)(=O)Nc3ccc(Oc4ccccc4)cc3)cc2c1", "values": [{"measurement": "IC50", "setting": "LAPC4", "value": 8.6, "unit": "µM"}, {"measurement": "residual activity", "setting": "[8]", "value": 38.5, "unit": "%"}]}
